The source of these data is ChEMBL document CHEMBL4138242, “Synthesis and antibacterial evaluation of novel cationic chalcone derivatives possessing broad spectrum antibacterial activity” (Eur J Med Chem, 2018).

One data set concerns Enterococcus faecalis. Briefly: Antibacterial activity against Enterococcus faecalis ATCC 29212 after 16 to 20 hrs by broth microdilution method. The format is functional. Put shortly:
(§1)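 Broth microdilution per CLSI. Bacteria grown 4-6 h (about 10⁸ CFU/mL), then diluted to about 10⁶ CFU/mL. Medium: Mueller-Hinton broth, except Luria-Bertani broth for E. coli. Compounds in sterile water, twofold series 256-0.5 µg/mL, mixed 1:1 with inoculum, 37 °C for 16-20 h. MIC is the lowest concentration without visible growth. Duplicate wells; experiment repeated at least twice.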
(Broth dilution looks for growth in wells or tubes with falling amounts of substance.)

A short description of data set [1]: Hemolytic activity in sheep RBC after 1 hr. It counts as ADME, cell-based, Ovis aries, Erythrocyte. The conditions noted are these: sheep red blood cells (erythrocytes). In short, it runs like this: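 Sheep red blood cells (150 µL suspension) mixed with 50 µL of compound dilutions (5120-10 µg/mL), 1 h at 37 °C, then centrifuged. Supernatant read at 540 nm. Percent hemolysis calculated relative to RBC-only control (0%) and 0.1% Triton X-100 (100%).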

Data set [2] deals with Staphylococcus aureus. Briefly: Antibacterial activity against Staphylococcus aureus ATCC 29213 after 16 to 20 hrs by broth microdilution method. The format is functional. Put shortly: as §1
In data set [3] the test system is Escherichia coli. Briefly: Antibacterial activity against Escherichia coli ATCC 25922 after 16 to 20 hrs by broth microdilution method. The format is functional. Put shortly:
as §1

For the next data set, the system named is Salmonella enterica. Kind of data set: Antibacterial activity against Salmonella enterica ATCC 13076 after 16 to 20 hrs by broth microdilution method. It counts as functional. In short, it runs like this:
as §1

For data set [4], the system named is Staphylococcus aureus. Kind of data set: Induction of inner membrane permeabilization in Staphylococcus aureus ATCC 29213 at 10 to 20 ug/ml measured every 2 mins for 12 mins by propidium iodide staining-based fluorescence assay. The format is functional, organism-based. In short, it runs like this:
(§2)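 Mid-log cells (~10⁸ CFU/mL) were suspended in PBS (S. aureus) or HEPES/glucose/KCl (E. coli). They were preincubated with propidium iodide for 30 min (S. aureus) or 40 min (E. coli), and baseline fluorescence was read for 8 min. Compound was added to 20 µg/mL final, and fluorescence (ex 535/em 617 nm) was read every 2 min for 12 min.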

Data set [5] has as its system Staphylococcus aureus. Kind of data set: Induction of cytoplasmic membrane depolarization in Staphylococcus aureus ATCC 29213 at 10 to 20 ug/ml measured every 2 mins for 12 mins by DiSC35 dye-based fluorescence assay. It counts as functional, organism-based. Put shortly: (§3)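 Mid-log cells (~10⁸ CFU/mL) were suspended in PBS (S. aureus) or HEPES/glucose/KCl with EDTA (E. coli). They were preloaded with DiSC3(5) for 30 min (S. aureus) or 40 min (E. coli), and baseline fluorescence was read for 8 min. Compound was added to 20 µg/mL final, and fluorescence (ex 622/em 670 nm) was read every 2 min for 12 min. Water served as control.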

In data set [6] the test system is Escherichia coli. Briefly: Induction of inner membrane permeabilization in Escherichia coli ATCC 25922 at 10 to 20 ug/ml measured every 2 mins for 12 mins by propidium iodide staining-based fluorescence assay. The format is functional, organism-based. Put shortly: as §2
Data set [7] has as its system Escherichia coli. Briefly: Induction of cytoplasmic membrane depolarization in Escherichia coli ATCC 25922 at 10 to 20 ug/ml measured every 2 mins for 12 mins by DiSC35 dye-based fluorescence assay. The format is functional, organism-based. In short, it runs like this: as §3

Active and inactive are the calls of the source. No cut-off for these calls is given here.

As a reminder, the MIC is the lowest concentration found to suppress growth. Lower therefore signals a more susceptible organism. What is called HC50 is the concentration that lyses half of the red blood cells. A higher HC50 goes with less damage to red cells. On to `CCCC[N+](C)(C)CC(=O)Nc1ccc(C(=O)/C=C/c2ccccc2F)cc1.[Cl-]`, for which the MIC is 16 µg/mL in the data set on Enterococcus faecalis, 16 µg/mL against Staphylococcus aureus [2], 64 µg/mL against Escherichia coli [3] and 128 µg/mL in the data set with Salmonella enterica. This molecule yielded a concentration for 50% haemolysis (HC50) at 1 h in data set [1] of 262 µg/mL.
Consider `CCCCCCCC[N+](C)(C)CC(=O)Nc1ccc(C(=O)/C=C/c2cccnc2)cc1.[Cl-]`, for which the MIC amounted to 8 µg/mL with Enterococcus faecalis, 4 µg/mL with Staphylococcus aureus [2], 16 µg/mL in the data set with Escherichia coli [3] and 32 µg/mL in the data set with Salmonella enterica. Moreover, the HC50 at 1 h in data set [1] amounted to 127 µg/mL.
The corresponding values for `CCCCCCCC[N+](C)(C)CC(=O)Nc1cccc(C(=O)/C=C/c2cccs2)c1.[Cl-]` are 4 µg/mL, 2 µg/mL, 16 µg/mL, 16 µg/mL and 249 µg/mL.
The like results for `CCCC[N+](C)(C)CC(=O)Nc1ccc(C(=O)/C=C/c2cccs2)cc1.[Cl-]` were, in that order, 32 µg/mL, 32 µg/mL, 64 µg/mL, 128 µg/mL and 360 µg/mL.
With `CCCCCCCC[N+](C)(C)CC(=O)Nc1ccc(C(=O)/C=C/c2c(F)cccc2F)cc1.[Cl-]`, the MIC amounted to 32 µg/mL in the data set with Enterococcus faecalis, 32 µg/mL in the data set with Staphylococcus aureus [2], 128 µg/mL in the data set with Escherichia coli [3] and 128 µg/mL against Salmonella enterica. This molecule had an HC50 at 1 h in data set [1] of 50 µg/mL.
For `CCCC[N+](C)(C)CC(=O)Nc1ccc(C(=O)/C=C/c2ccncc2)cc1.[Cl-]`, the MIC against Enterococcus faecalis was 128 µg/mL; in the data set with Staphylococcus aureus [2], 128 µg/mL; in the data set on Escherichia coli [3], > 128 µg/mL; in the data set with Salmonella enterica it was > 128 µg/mL. In addition, the 50% haemolytic concentration (HC50) at 1 h in data set [1] was > 500 µg/mL.
For the molecule `CCCCCCCC[N+](C)(C)CC(=O)Nc1ccc(C(=O)/C=C/c2ncccc2F)cc1.[Cl-]`, the MIC is 8 µg/mL against Enterococcus faecalis, 2 µg/mL against Staphylococcus aureus [2], 8 µg/mL with Escherichia coli [3] and 16 µg/mL in the data set with Salmonella enterica. The HC50 at 1 h in [1] is 83 µg/mL.
For the molecule `CCCCCCCC[N+](C)(C)CC(=O)Nc1ccc(C(=O)/C=C/c2cccc(F)c2)cc1.[Cl-]`, the MIC against Enterococcus faecalis was 64 µg/mL; against Staphylococcus aureus [2], 32 µg/mL; against Escherichia coli [3], > 128 µg/mL; in the data set on Salmonella enterica it was > 128 µg/mL. This molecule also gave an HC50 at 1 h in data set [1] of 68 µg/mL.
In the case of `CCCCCCCC[N+](C)(C)CC(=O)Nc1ccc(C(=O)/C=C/c2cccc(F)c2F)cc1.[Cl-]`, the outcome in the data set with Staphylococcus aureus [4], in the data set on Staphylococcus aureus [5], in the data set with Escherichia coli [6] and in the data set on Escherichia coli [7] was Active. For the same molecule, the minimal inhibitory concentration (MIC) against Enterococcus faecalis is 2 µg/mL; against Staphylococcus aureus [2], 0.5 µg/mL; against Escherichia coli [3], 2 µg/mL; with Salmonella enterica, 8 µg/mL. This molecule showed an HC50 at 1 h in data set [1] of 56 µg/mL.
For `CCCCCCCCCCCC[N+](C)(C)CC(=O)Nc1ccc(C(=O)/C=C/c2ccccc2F)cc1.[Cl-]`, the MIC against Enterococcus faecalis was 8 µg/mL; with Staphylococcus aureus [2], 4 µg/mL; against Escherichia coli [3] it was 16 µg/mL; against Salmonella enterica it was 32 µg/mL. In [1], this molecule yielded an HC50 at 1 h of 293 µg/mL.
As for `CCCCCCCC[N+](C)(C)CC(=O)Nc1ccc(C(=O)/C=C/c2ccccn2)cc1.[Cl-]`, the MIC against Enterococcus faecalis was determined as 8 µg/mL; in the data set with Staphylococcus aureus [2], 4 µg/mL; against Escherichia coli [3] it was 16 µg/mL; in the data set with Salmonella enterica, 32 µg/mL. Also, in data set [1], the HC50 at 1 h is 187 µg/mL.
The corresponding values for `CCCCCCCC[N+](C)(C)CC(=O)Nc1ccc(C(=O)/C=C/c2ccc(C(C)(C)C)cc2)cc1.[Cl-]` are 4 µg/mL, 2 µg/mL, 16 µg/mL, 16 µg/mL and 284 µg/mL.
The corresponding values for `CCCCCCCC[N+](C)(C)CC(=O)Nc1ccc(C(=O)/C=C/c2cccc(Br)n2)cc1.[Cl-]` are 8 µg/mL, 4 µg/mL, 16 µg/mL, 32 µg/mL and 363 µg/mL.
On to `C[C@@H](O)[C@H]1C(=O)N2C(C(=O)O)=C(S[C@@H]3CN[C@H](C(=O)N(C)C)C3)[C@H](C)[C@H]12` [MEROPENEM], for which the MIC in the data set with Escherichia coli [3] is < 0.125 µg/mL.
Take `CCCCCCCCCCCCCCCCCC[N+](C)(C)CC(=O)Nc1ccc(C(=O)/C=C/c2ccccc2F)cc1.[Cl-]`: the MIC in the data set with Enterococcus faecalis, with Staphylococcus aureus [2], in the data set on Escherichia coli [3] and against Salmonella enterica was > 128 µg/mL in each case. Moreover, the HC50 at 1 h in data set [1] amounted to 444 µg/mL.
`CCCCCCCC[N+](C)(C)CC(=O)Nc1ccc(C(=O)/C=C/c2cc([N+](=O)[O-])ccc2OCC)cc1.[Cl-]`: the MIC is 2 µg/mL against Enterococcus faecalis, 8 µg/mL in the data set with Staphylococcus aureus [2], > 128 µg/mL in the data set on Escherichia coli [3] and > 128 µg/mL with Salmonella enterica. This molecule yielded an HC50 at 1 h in data set [1] of 102 µg/mL.
In the case of `CCCCCCCC[N+](C)(C)CC(=O)Nc1ccc(C(=O)/C=C/c2ccncc2)cc1.[Cl-]`, the minimum inhibitory concentration (MIC) in the data set with Enterococcus faecalis turned out to be 8 µg/mL; against Staphylococcus aureus [2], 4 µg/mL; in the data set with Escherichia coli [3] it was 16 µg/mL; against Salmonella enterica, 32 µg/mL. In [1], this molecule registered an HC50 at 1 h of 200 µg/mL.
The corresponding values for `CCCCCCCCCCCCCC[N+](C)(C)CC(=O)Nc1ccc(C(=O)/C=C/c2ccccc2F)cc1.[Cl-]` are > 128 µg/mL, 8 µg/mL, > 128 µg/mL, > 128 µg/mL and 192 µg/mL.
